Laboratory results from ChEMBL document CHEMBL1125330, “N-substituted pyrazino[2,3-c][1,2,6]thiadiazine 2,2-dioxides. A new class of diuretics” (J Med Chem, 1992).

Columns and labels:
Conditions in all cases: in vivo
Rattus norvegicus [1] = assay: Mean potassium excretion in rats when compound administered at 20 mg/kg po and vehicle dosed at 78.97 umol/kg; type: ADME, organism-based; set-up: dose 20 mg/kg, route oral
Procedure, shortened: (§1)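 Male Sprague-Dawley rats (HC/CFY, 175-200 g), no food or water for 18 h before and during the test. Single gavage dose (2.5-160 mg/kg; vehicle 1% carboxymethyl cellulose/0.1% Tween 80, 0.5 mL/100 g bw), then distilled water 2.5 mL/100 g bw po. Individual metabolic cages, 6 h urine. K+ by flame photometry, Cl- colorimetric, as mequiv/6 h/kg bw; unpaired Student t-test vs control.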

Rattus norvegicus [2] = assay: Volume of urine 3h after the compound was administered 125 mg/kg po in rat; type: ADME, organism-based; set-up: dose 125 mg/kg, route oral
Procedure, shortened: (§2)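 Onset/duration protocol: male Sprague-Dawley rats (HC/CFY, 175-200 g), food and water withdrawn for 18 h before and during the test. Single gavage dose in 1% carboxymethyl cellulose/0.1% Tween 80 (0.5 mL/100 g bw), then distilled water load (2.5 mL/100 g bw po). Two rats per metabolic cage, six pairs per group. Urine collected at 0-1, 1-2, 2-3, 3-4 and 4-6 h; Na+ by flame photometry. Vehicle controls; nonpaired Student t-test.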

Rattus norvegicus [3] = assay: Volume of urine 4 hr after the compound was administered 125 mg/kg po in rat; type: ADME, organism-based; set-up: dose 125 mg/kg, route oral; procedure, shortened: as §2
Rattus norvegicus [4] = assay: Mean urinary output in rats when compound administered at 5 mg/kg po and vehicle dosed at 19.74 umol/kg; type: ADME, organism-based, Urine; set-up: dose 5 mg/kg, route oral
Procedure, shortened: (§3)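 Water-loaded male Sprague-Dawley rats (HC/CFY, 175-200 g) fasted and without water for 18 h. Oral gavage of 2.5-160 mg/kg in 1% CMC with 0.1% Tween 80, then distilled water 2.5 mL/100 g po. Urine collected 6 h in metabolic cages, mean output in mL/6 h/kg bw. Unpaired Student t-test against vehicle; dose-response by linear regression.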

Rattus norvegicus [5] = assay: Mean Chlorine excretion in rats when compound administered at 10 mg/kg po and vehicle dosed at 39.48 umol/kg; type: ADME, organism-based; set-up: dose 10 mg/kg, route oral; procedure, shortened: as §1
Rattus norvegicus [6] = assay: Mean potassium excretion in rats when compound administered at 10 mg/kg po and vehicle dosed at 39.48 umol/kg; type: ADME, organism-based; set-up: dose 10 mg/kg, route oral; procedure, shortened: as §1
Rattus norvegicus [7] = assay: Mean sodium excretion in rats when compound administered at 5 mg/kg po and vehicle dosed at 19.74 umol/kg; type: ADME, organism-based; set-up: dose 5 mg/kg, route oral
Procedure, shortened: (§4)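 Male Sprague-Dawley rats (HC/CFY, 175-200 g) fasted and water-deprived 18 h before and during the test. Dosed by gavage at 2.5-160 mg/kg in 1% carboxymethyl cellulose/0.1% Tween 80, 0.5 mL/100 g bw. Immediately hydrated with water (2.5 mL/100 g bw, po). Urine collected 6 h in metabolic cages; Na+ and K+ by flame photometry; mean mequiv/6 h/kg bw; nonpaired Student t-test.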

Rattus norvegicus [8] = assay: Mean sodium excretion in rats when compound administered at 20 mg/kg po and vehicle dosed at 78.97 umol/kg; type: ADME, organism-based; set-up: dose 20 mg/kg, route oral; procedure, shortened: as §4
Rattus norvegicus [9] = assay: Mean sodium excretion in rats when compound administered at 80 mg/kg po and vehicle dosed at 315.88 umol/kg; type: ADME, organism-based; set-up: dose 80 mg/kg, route oral; procedure, shortened: as §4
Rattus norvegicus [10] = assay: Mean urinary output in rats when compound administered at 80 mg/kg po and vehicle dosed at 315.88 umol/kg; type: ADME, organism-based, Urine; set-up: dose 80 mg/kg, route oral; procedure, shortened: as §3
Rattus norvegicus [11] = assay: Mean Chlorine excretion in rats when compound administered at 20 mg/kg po and vehicle dosed at 78.97 umol/kg; type: ADME, organism-based; set-up: dose 20 mg/kg, route oral; procedure, shortened: as §1
Rattus norvegicus [12] = assay: Volume of urine 1 hr after the compound was administered 125 mg/kg po in rat; type: ADME, organism-based; set-up: dose 125 mg/kg, route oral; procedure, shortened: as §2
Rattus norvegicus [13] = assay: Mean urinary output in rats when compound administered at 10 mg/kg po and vehicle dosed at 39.48 umol/kg; type: ADME, organism-based, Urine; set-up: dose 10 mg/kg, route oral; procedure, shortened: as §3
Rattus norvegicus [14] = assay: Urinary sodium 1 hr after the compound was administered 125 mg/kg po in rat; type: ADME, organism-based, Urine; set-up: dose 125 mg/kg, route oral
Procedure, shortened: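 Onset and duration study in fasted, water-loaded male Sprague-Dawley rats housed two per metabolic cage, six pairs per group. Single oral dose given, then water 2.5 mL/100 g po. Urine volume and sodium (flame photometry) measured over 0-1, 1-2, 2-3, 3-4 and 4-6 h intervals. Mean values compared with vehicle by Student t-test.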

Rattus norvegicus [15] = assay: Urinary sodium 6 hr after the compound was administered 125 mg/kg po in rat; type: ADME, organism-based, Urine; set-up: dose 125 mg/kg, route oral; procedure, shortened: as §2
Rattus norvegicus [16] = assay: Mean sodium excretion in rats when compound administered at 0 mg/kg po and vehicle dosed at 0 umol/kg; type: ADME, organism-based; set-up: dose 0 mg/kg, route oral; procedure, shortened: as §4
Rattus norvegicus [17] = assay: Mean potassium excretion in rats when compound administered at 2.5 mg/kg po and vehicle dosed at 9.87 umol/kg; type: ADME, organism-based; set-up: dose 2.5 mg/kg, route oral; procedure, shortened: as §1
Rattus norvegicus [18] = assay: Volume of urine 6 hr after the compound was administered 125 mg/kg po in rat; type: ADME, organism-based; set-up: dose 125 mg/kg, route oral; procedure, shortened: as §2
Rattus norvegicus [19] = assay: Mean potassium excretion in rats when compound administered at 0 mg/kg po and vehicle dosed at 0 umol/kg; type: ADME, organism-based; set-up: dose 0 mg/kg, route oral; procedure, shortened: as §1
Rattus norvegicus [20] = assay: Mean potassium excretion in rats when compound administered at 40 mg/kg po and vehicle dosed at 157.94 umol/kg; type: ADME, organism-based; set-up: dose 40 mg/kg, route oral; procedure, shortened: as §4
Rattus norvegicus [21] = assay: Mean Chlorine excretion in rats when compound administered at 2.5 mg/kg po and vehicle dosed at 9.87 umol/kg; type: ADME, organism-based; set-up: dose 2.5 mg/kg, route oral; procedure, shortened: as §1
Rattus norvegicus [22] = assay: Mean sodium excretion in rats when compound administered at 160 mg/kg po and vehicle dosed at 631.76 umol/kg; type: ADME, organism-based; set-up: dose 160 mg/kg, route oral; procedure, shortened: as §4
Rattus norvegicus [23] = assay: Volume of urine 2 hr after the compound was administered 125 mg/kg po in rat; type: ADME, organism-based; set-up: dose 125 mg/kg, route oral; procedure, shortened: as §2

SMILES: Nc1nc(N)c2nc(-c3ccccc3)c(N)nc2n1
- K (Rattus norvegicus [1]): 0.16 m equiv 6hr-1 kg-1 (body weight)-1
- Urine volume (Rattus norvegicus [2]): 2.73 mL
- Urine volume (Rattus norvegicus [3]): 1.78 mL
- V (Rattus norvegicus [4]): 30.19 ml 6hr-1 (kg of body weight)-1
- Cl- (Rattus norvegicus [5]): 1.89 m equiv 6hr-1 kg-1 (body weight)-1
- K (Rattus norvegicus [6]): 0.18 m equiv 6hr-1 kg-1 (body weight)-1
- Na (Rattus norvegicus [7]): 2.28 m equiv 6hr-1 kg-1 (body weight)-1
- Na (Rattus norvegicus [8]): 2.42 m equiv 6hr-1 kg-1 (body weight)-1
- Na (Rattus norvegicus [9]): 3.37 m equiv 6hr-1 kg-1 (body weight)-1
- V (Rattus norvegicus [10]): 44.92 ml 6hr-1 (kg of body weight)-1
- Cl- (Rattus norvegicus [11]): 1.83 m equiv 6hr-1 kg-1 (body weight)-1
- Urine volume (Rattus norvegicus [12]): 0.48 mL
- V (Rattus norvegicus [13]): 31.13 ml 6hr-1 (kg of body weight)-1
- Urinary Na+ (Rattus norvegicus [14]): 0.04 m equiv
- Urinary Na+ (Rattus norvegicus [15]): 0.46 m equiv
- Na (Rattus norvegicus [16]): 0.58 m equiv 6hr-1 kg-1 (body weight)-1
- K (Rattus norvegicus [17]): 0.32 m equiv 6hr-1 kg-1 (body weight)-1
- Urine volume (Rattus norvegicus [18]): 4.36 mL
- K (Rattus norvegicus [19]): 0.5 m equiv 6hr-1 kg-1 (body weight)-1
- K (Rattus norvegicus [20]): 0.18 m equiv 6hr-1 kg-1 (body weight)-1
- Cl- (Rattus norvegicus [21]): 1.34 m equiv 6hr-1 kg-1 (body weight)-1
- Na (Rattus norvegicus [22]): 3.32 m equiv 6hr-1 kg-1 (body weight)-1
- Urine volume (Rattus norvegicus [23]): 3.2 mL
